Assay outcomes deposited in PubChem BioAssay by several laboratories.
Rin1-Abl PPI inh: inhibitors of Rin1-Abl protein binding, primary screen, biochemical, TR-FRET. AID 588664, 2011. 360,000 tested, 0.4% active. inhibition, % at 7.35 µM. Tyrosine-protein kinase ABL1 (Homo sapiens) + Ras and Rab interactor 1 (Homo sapiens), …; in the data active means inhibition above about 5%, passing the limit was not always enough
Myeloid diff MLP: induction of myeloid progenitor differentiation, primary screen, cell-based, flow cytometry, MLPCN library; ER-HoxA9 myeloid progenitors, lysozyme-GFP differentiation; AID 624256, 2012; calls only at 10 µM; 360,000 tested, 1% active;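 active means normalized GFP-positive differentiation at or above the plate's own cutoff, the solvent-only control mean plus 3 SD; inconclusive means no clear call, values can overlap the other calls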;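 further: cells exposed to compound for four days before flow analysis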
T cell HTS: modulators of CD8 T cell-vesicle binding, primary screen, mouse 2C CD8+ T cells, flow cytometry; 2C CD8+ T cell-vesicle binding; active compounds read low; response (vesicle binding), % at 7 µM; 330,000 tested, 0.068% active;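 active means response, share of CD8 T cells binding vesicles, and their 90th percentile fluorescence all below set limits, cut at about 80% in these data, passing the limit was not always enough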;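 further: values below 100% mean blocked vesicle binding to the CD8+ T cells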
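material = purified 2C TCR transgenic mouse naive CD8+ T cells | controls = Unloaded micro-vesicles (low), QL9 vesicles with 0.7% DMSO (high) | detection = cytometric PE anti-B7-1 and Alexa647 anti-CD8 signals after 1% paraformaldehyde fixation | incubation = binding step 1.5 h, 37 °C, antibody labelling 20 min, ice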
GRK2 aptamer HTS: compounds blocking aptamer binding on GRK2 – biochemical, human GRK2, bead flow cytometry, HTS, primary screen; FAM-aptamer displacement from GRK2; 330,000 tested, 0.59% active; inhibition of aptamer binding, % at 10 µM;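 active means inhibition of aptamer binding above 40%, roughly 3 SD of noise, on plates passing a quality check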;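 further: median bead fluorescence of bound FAM aptamer so fluorescent compounds give negative values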
SKN-1 block: suppressors of acrylamide-induced Pgst-4::GFP reporter in worms, primary screen, SKN-1 inhibitor project, whole organism, uHTS, GFP/RFP fluorescence ratio, strain VP596; C. elegans VP596 Pgst-4::GFP/RFP ratio, 24 h; inhibition, % at 21.8 µM; 360,000 tested, 0.49% active; AID 624304, 2012;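 active means interference check ratio from 0.5 to 1.5 plus GFP to RFP signal ratio inhibition reaching or exceeding a fixed threshold, cut at about 30% in these data, passing the limit was not always enough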
Rce1 inhib: yeast Rce1p protease inhibitors, primary screen, biochemical, fluorescence, cell-free homogeneous | CAAX prenyl protease 2 (Saccharomyces cerevisiae (strain ATCC 204508 / S288c)), Q03530 | yeast membranes, quenched prenylated peptide cleavage fluorescence | calls only | 290,000 tested, 0.27% active | AID 2563, 2010;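 active means fall in fluorescence gain of 50% or more versus controls, with final raw signal at or below 3038400; inconclusive means same 50% fall but final raw signal above 3038400; inactive means fall in fluorescence gain under 50%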
Target sequence (Q03530 whole entry, looked up): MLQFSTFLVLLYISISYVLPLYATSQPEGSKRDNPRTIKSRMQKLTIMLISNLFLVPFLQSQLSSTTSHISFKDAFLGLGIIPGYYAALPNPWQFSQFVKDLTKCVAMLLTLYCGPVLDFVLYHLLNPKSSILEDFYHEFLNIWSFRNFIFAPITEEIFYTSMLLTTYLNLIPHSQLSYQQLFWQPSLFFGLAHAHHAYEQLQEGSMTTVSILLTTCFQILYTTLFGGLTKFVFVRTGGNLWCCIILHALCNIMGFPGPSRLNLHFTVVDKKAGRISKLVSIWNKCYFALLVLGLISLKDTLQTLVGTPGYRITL
GRK2 inh confirm: GRK2 aptamer-displacing inhibitors, retest, confirmation, biochemical, cherry pick 1, bead flow cytometry | shares compounds with GRK2 aptamer HTS | bead-bound GRK2, FAM-aptamer displacement | aptamer displacement, % at 10 µM | 2,000 tested, 4% active | AID 504451, 2011;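 active means aptamer displacement above 40%, near three times the noise of non-fluorescent compounds, on plates passing quality checks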;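 further: negative values mostly reflect intrinsic compound fluorescence rather than true enhancement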
FAM quench CP1: aptamer fluorescence quenching in GRK2 counter-screen | 2,000 tested, under 10 active | Carboxyfluorescein RNA aptamer on beads, flow cytometry quenching; active compounds read low | shares compounds with GRK2 aptamer HTS | AID 504580 | fluorescence response (% of DMSO), % at 10 µM;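 active means compounds that quench the bead-bound fluorescent RNA probe, cutting fluorescence to under half of the solvent control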;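 further: counterscreen run without GRK2 so only probe quenching by compound is measured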
GRK2 CP2: GRK2 aptamer-displacing inhibitors, hit retest, confirmation, biochemical, cherry pick 2, bead flow cytometry; bead-bound GRK2, FAM-aptamer displacement; 360 tested, under 10 active; inhibition of aptamer binding, % at 10 µM; shares compounds with GRK2 aptamer HTS;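 active means inhibition of aptamer binding above 40%, about triple the noise seen with nonglowing compounds, on plates passing quality control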;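 further: negative values mostly come from compounds that fluoresce themselves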
FAM quench CP2: quenches fluorescent RNA aptamer, GRK2 hit artifact. AID 588494. carboxyfluorescein RNA aptamer beads, flow cytometry quenching; active compounds read low. 360 tested, under 10 active. fluorescence response vs DMSO, % at 10 µM. shares compounds with GRK2 aptamer HTS;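 active means response vs DMSO under 50%, meaning signal dropped by over half, treated as fluorescence quencher; inconclusive means no clear call, values can overlap the other calls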;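 further: labelled aptamer on streptavidin beads without GRK2 as a quench counter-screen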
Rin1-Abl confirm: Rin1-Abl binding inhibitor retest, confirmation, biochemical, TR-FRET; 1,300 tested, 49% active; AID 602124, 2011; inhibition, % at 7.35 µM; shares compounds with Rin1-Abl PPI inh; purified proteins
GFP quench-1: GFP fluorescence inhibitors and quenchers, artefact control for Rin1-Abl interaction inhibitor project, biochemical; shares compounds with Rin1-Abl PPI inh; inhibitors/quenchers counterscreen; inhibition, % at 6.75 µM; AID 602125, 2011; 1,300 tested, 8.5% active;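 further: ABL1-eGFP fusion protein alone without its partner RIN1-SBP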
GFP quench dose: GFP fluorescence inhibitors and quenchers, dose response, artefact control for Rin1-Abl interaction inhibitor project, biochemical | GFP fluorescence interference/quenching counterscreen | shares compounds with Rin1-Abl PPI inh | 230 tested, under 10 active | IC50, µM; call rule not given here;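 further: ABL1-eGFP fusion protein alone without its RIN1 binding partner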
GFP quench-2: GFP fluorescence inhibitors and quenchers, late-stage follow-up, artefact control for Rin1-Abl interaction inhibitor project, biochemical, dose response; shares compounds with Rin1-Abl PPI inh; GFP fluorescence quenching counterscreen; IC50, µM; 25 tested, under 10 active; AID 602397, 2012; call rule not given here
Myeloid diff CP1: inducers of myeloid progenitor differentiation, confirmation, cell-based, GFP/Mac1 flow cytometry, cherry pick 01; calls only; shares compounds with Myeloid diff MLP; ER-HoxA9 myeloid progenitors, GFP/Mac1 double-positive flow; 2,300 tested, 2% active; AID 651706, 2012;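 active means share of green or green-and-red cells above 9 and 9% in run 1 or 4 and 3% in run 2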
GFP autofluor: compound fluorescence in myeloid differentiation counter-screen | 2,300 tested, 7.4% active | fluorescence response, % (concentration not given with the values) | AID 651707 | ER-HoxA9 myeloid progenitors, no estrogen, GFP autofluorescence flow cytometry; vehicle wells 0%, positive control 100% | shares compounds with Myeloid diff MLP;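 active means over 5% cells positive for green fluorescent reporter, or over 2% positive for both it and APC stain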
Numbers stand for hits; - = inactive; ? = inconclusive; . = no result shown; + = active, no number. Only some compounds are listed: those with a hit (about 2.6% of all), similar ones and a draw of the others. Unless noted, no stated cut-off is given here; in the data, active means inhibition above about 6.5%; inactive means the rest.

SMILES	Rin1-Abl PPI inh	Myeloid diff MLP	T cell HTS	GRK2 aptamer HTS	SKN-1 block	Rce1 inhib	GRK2 inh confirm	FAM quench CP1	others
COc1cccc(C(NC(C)=O)c2ccc3cccnc3c2O)c1 (centres undefined)	6.7	.	-	80	-	.	-	-	Rin1-Abl confirm=9.6;GFP quench-1=-
CCOC(=O)C(C)NC(=O)c1cn(-c2ccc(OC)cc2)c(=O)c2ccccc12 (centres undefined)	-	-	-	-	-	-	.	.
COc1ccc(C(=O)NC2CCCCCC2)cc1S(=O)(=O)N1CCCC1	-	-	-	-	-	-	.	.
C/C(Cc1ccccc1)=N\NC(=O)CNC(=O)c1ccc(Br)cc1	-	+	-	78	-	-	-	-	Myeloid diff CP1=-;GFP autofluor=-
O=C1C2C(C(=O)N1CC1CCCO1)C1C=CC2C12CC2 (centres undefined)	-	.	-	-	-	-	.	.	Myeloid diff CP1=-;GFP autofluor=-
C/C(=N\Nc1ccc([N+](=O)[O-])cc1)c1ccc(O)cc1	-	-	-	-	-	-	.	.
Cc1occc1C(=O)N/N=C/C(Br)=C/c1ccccc1	-	+	-	-	-	-	-	-	Myeloid diff CP1=-;GFP autofluor=-
CCCCn1c(NS(=O)(=O)c2ccc(C)cc2)c(S(=O)(=O)c2ccccc2)c2nc3ccccc3nc21	9.6	?	-	-	-	-	-	-	Rin1-Abl confirm=-;GFP quench-1=-
O=c1cc(OCc2ccccc2)cc[nH]1	96	-	-	43	-	.	.	.	GRK2 CP2=-;FAM quench CP2=-;Rin1-Abl confirm=99;GFP quench-1=-;GFP quench dose=-;GFP quench-2=-
CC(=O)Nc1nc2c(ccc3ccccc32)s1	-	-	-	-	-	-	.	.	GRK2 CP2=-;FAM quench CP2=-
Cn1c(N2CCN(C(=O)NCc3ccccc3)CC2)nc2ccccc21	-	-	-	-	-	-	.	.
O=Cc1nc(-c2ccccc2Cl)n2ccccc12	-	-	-	45.0	-	-	-	-
O=C1/C(=C/C=C/c2ccco2)SC(=S)N1NS(=O)(=O)c1ccccc1	13	-	-	95	-	.	-	-	Rin1-Abl confirm=-;GFP quench-1=26
O=c1c2c([N+](=O)[O-])cc([N+](=O)[O-])cc2nc2ccccn12	-	-	-	69.0	-	.	-	-
O=C(/C=C/c1ccccc1)CC(=O)c1ccccc1O	-	-	-	-	-	-	.	.
CN1CCc2c(sc(NC(=O)CS(=O)(=O)c3ccccc3)c2C(N)=O)C1	-	-	-	-	-	-	.	.	GRK2 CP2=-;FAM quench CP2=-
COC(=O)C1CCN(C(=O)COC(=O)/C=C/c2ccc(O)c(OC)c2)CC1	-	-	-	-	-	.	.	.
COC(=O)c1ccc(C2C(C(C)=O)=C(O)C(=O)N2CCO)cc1 (centres undefined)	-	-	-	-	-	-	.	.	Myeloid diff CP1=-;GFP autofluor=-
CC(C)CCN(C(=O)Cc1ccc(Cl)c(Cl)c1)c1c(N)n(Cc2ccccc2)c(=O)[nH]c1=O	-	-	-	-	-	-	.	.
Cn1c(N2CCN(C(=O)Nc3ccc(C(F)(F)F)cc3)CC2)nc2ccccc21	-	-	-	-	-	-	-	-
O=C1c2ccccc2[C@@H]2Cc3csc[n+]3[C@H]12	.	-	.	.	-	.	.	.
COc1cc(C2NC(=O)NC(C)=C2C(C)=O)ccc1O (centres undefined)	-	-	-	-	-	-	.	.
CC(C)(C)c1nnc(NC(=O)CCS(=O)(=O)c2ccccc2)s1	-	-	-	-	-	-	-	-
Cc1ccc(CNC(=O)C2CCCN(S(=O)(=O)c3c(C)noc3/C=C/N(C)C)C2)cc1 (centres undefined)	-	-	-	.	-	-	-	-
C[n+]1c2n(c3ccccc31)N=C(c1cc(C(C)(C)C)c(O)c(C(C)(C)C)c1)CS2	-	+	-	64	-	+	-	-	Myeloid diff CP1=-;GFP autofluor=-
CCC(C(=O)Nc1sc(C(N)=O)c(C)c1C(=O)OC)c1ccccc1 (centres undefined)	-	-	-	-	-	-	.	.	Myeloid diff CP1=-;GFP autofluor=-
Fc1ccc(-c2cn(-c3ccccc3)c3[n+]2CCS3)cc1	-	+	-	43	-	-	-	-
CCC(Oc1ccccc1)C(=O)Nc1nnc(S(=O)(=O)Nc2ccccc2)s1 (centres undefined)	-	-	-	49.0	-	-	-	-
O=C(Nc1ccccc1)c1cccc(=O)o1	-	-	-	-	-	-	.	.
O=C(Cc1cccs1)Nc1nc2c(ccc3ccccc32)s1	-	-	-	-	-	-	.	.	GRK2 CP2=-;FAM quench CP2=-
